Laboratory results taken from paper PMC3018684 (Free radical research, 2010).
Blank lines part the entries; values can stand above or below the molecule they belong to.

Assays:
[1] = pH 7.4; cited from earlier work
[2] = CF patients, 300/450 mg three times daily for 14 days; cited from earlier work
[3] = target: purified human MPO (Homo sapiens, UniProt P05164); assay: Inhibition kinetics of MPO-dependent TMB oxidation by thiol antioxidants; type: biochemical; details: for mode of inhibition of MPO-catalyzed oxidation of TMB: double reciprocal plots 1/V vs 1/[TMB]
Method in brief: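 Purified human MPO (1.5 nM) incubated with test thiol at 0.1–1 μM. Activity measured as initial rate of TMB oxidation, with TMB varied from 20 to 180 μM. Data plotted as double reciprocal 1/V vs 1/[TMB] (Lineweaver-Burk) for each inhibitor level. Slopes of these lines replotted against inhibitor concentration to derive Ki.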

[4] = tested on: NF-κB; details: GSH 1 mM with CF sputum sol-phase 10 μl/ml, HBE1 cells
[5] = tested on: MPO compound I and II; details: cited from earlier work; for rate constant k of reaction with compound I and II of MPO: both compound I and II
[6] = Ex vivo scavenging of N-chloramines in CF sputum sol-phase; design: species or system human; details: 2 μM antioxidant, 25 μl CF sputum sol-phase, 30 min
[7] = tested on: MPO in CF sputum; type: biochemical, human; details: extrapolated from IC50 in about 2000-fold diluted sputum (Fig 4)
[8] = cited from earlier work
[9] = tested on: ground state ferric MPO; details: cited from earlier work
[10] = oral 0.6–1.0 g three times daily for 4 weeks; cited from earlier work
[11] = no reference given; cited from earlier work
[12] = inhalation in CF patients, secondary to acidic nature; no reference given; cited from earlier work

purified human MPO, sequence (P05164 279-745 limits assumed): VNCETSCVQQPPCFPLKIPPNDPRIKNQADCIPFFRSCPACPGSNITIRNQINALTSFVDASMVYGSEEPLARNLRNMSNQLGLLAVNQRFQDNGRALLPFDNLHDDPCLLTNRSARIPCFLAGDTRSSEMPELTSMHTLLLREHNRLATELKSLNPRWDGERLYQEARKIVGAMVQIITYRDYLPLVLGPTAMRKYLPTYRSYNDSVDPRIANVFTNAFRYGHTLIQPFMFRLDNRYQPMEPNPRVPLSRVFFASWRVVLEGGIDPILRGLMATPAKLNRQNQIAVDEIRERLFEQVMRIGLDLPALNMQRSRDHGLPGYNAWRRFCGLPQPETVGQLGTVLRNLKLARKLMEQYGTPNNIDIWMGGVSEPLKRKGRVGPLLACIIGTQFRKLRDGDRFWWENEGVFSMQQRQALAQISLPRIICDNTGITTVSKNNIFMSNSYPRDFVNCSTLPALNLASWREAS
purified human MPO, sequence (P05164 165-273 limits assumed): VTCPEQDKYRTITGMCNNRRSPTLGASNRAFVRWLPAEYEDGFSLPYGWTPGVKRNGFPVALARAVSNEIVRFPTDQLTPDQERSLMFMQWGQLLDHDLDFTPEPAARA

Ki [3]: 80 nM | mode of inhibition of MPO-catalyzed oxidation of TMB [3]: competitive
Compound: N[C@@H](CCC(=O)N[C@@H](CS)C(=O)NCC(=O)O)C(=O)O [GSH, glutathione]
second-order rate constant for reaction with H2O2 [1]: 0.87 M⁻¹ s⁻¹ | lung function after aerosolized GSH [2]: improved lung function | p65 nuclear translocation induced by CF sputum (sol-phase) [4]: inhibit p65 nuclear translocation | rate constant k of reaction with compound I and II of MPO [5]: 10^1–10^2 M^−1s^−1 | lowering of N-chloramine levels [6]: 62 ± 11% | respiratory tract lining fluid concentration required to inhibit MPO in the CF airway [7]: 1 to 50 mM | rate constant k of reaction with taurine chloramine [8]: 115 ± 14 M⁻¹ s⁻¹

Compound: OO [H2O2]
rate constant k of reaction with ground state ferric MPO [9]: 2.6e+07 M⁻¹ s⁻¹

Compound: CC(=O)N[C@@H](CS)C(=O)O [NAC, N-acetylcysteine]
second-order rate constant for reaction with H2O2 [1]: 0.16 M⁻¹ s⁻¹ | lung function, as assessed by FEV1 [10]: no improvement in lung function | neutrophil GSH content [10]: increased neutrophil GSH content | neutrophil influx in CF airways [10]: decreased neutrophil influx in CF airways | sputum IL-8 levels [10]: decreased sputum IL-8 levels | sputum elastase activity [10]: decreased sputum elastase activity | mode of inhibition of MPO-catalyzed oxidation of TMB [3]: non-competitive | rate constant k of reaction with compound I and II of MPO [5]: 10^1–10^2 M^−1s^−1 | lowering of N-chloramine levels [6]: 80 ± 11% | pKa [11]: 2.2 | respiratory tract lining fluid concentration required to inhibit MPO in the CF airway [7]: 1 to 50 mM | rate constant k of reaction with taurine chloramine [8]: 46 ± 7 M⁻¹ s⁻¹ | reactivity with taurine chloramine relative to GSH (times less reactive) [8]: approx. 2.5 | side effects on inhalation [12]: can induce bronchospasm

Compound: Cc1cc(-c2cc(C)c(N)c(C)c2)cc(C)c1N [TMB, 3, 3′, 5, 5′-tetramethylbenzidine]
rate constant of reaction with MPO compound I [5]: 3.6e+06 M⁻¹ s⁻¹ | rate constant of reaction with MPO compound II [5]: 940000 M⁻¹ s⁻¹
